Reference: ChEMBL document CHEMBL3120079, “NF-κB inhibitors from Eurycoma longifolia” (J Nat Prod, 2014)
Values after ≈ are worked out from the molar mass of the structure shown. Active and inactive are the calls of the source.

Legend:
[1] = test system: HEK293; experiment: Growth inhibition of TNF-alpha stimulated human HEK-293/NF-kB-luc cells assessed as cell viability at 30 uM incubated for 30 mins prior to TNF-alpha challenge for 4 hrs by CellTracker Green CMFDA staining; type: cell-based; conditions: hek293, 4 h
Method in brief: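 Cells loaded 1 h with 2 μM CellTracker Green CMFDA in serum-free medium, reseeded at 4 × 10^4 cells/well overnight in phenol red-free, FBS-free DMEM. Pretreated with test compound or vehicle (0.1% DMSO) for 30 min, then TNF-α 2 ng/mL for 4 h. After lysis, CMFDA fluorescence was compared with vehicle-treated cells.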

[2] = species on record: Homo sapiens; experiment: Inhibition of NF-kappaB activity in TNF-alpha stimulated human HEK-293/NF-kB-luc cells at 30 uM incubated for 30 mins prior to TNF-alpha challenge for 4 hrs by luciferase reporter gene assay
Method in brief: (§1)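 HEK293/NF-κB-luc cells were prestained with 2 μM CMFDA for 1 h, reseeded at 4 × 10^4 cells/well overnight in phenol red-free, serum-free DMEM, pretreated 30 min with compound or 0.1% DMSO vehicle, then stimulated with TNF-α 2 ng/mL for 4 h. Lysates were read for firefly luciferase, normalized to CMFDA fluorescence for cell number. Screen at 30 μM; IC50 determined for selected compounds.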

[3] = (§2) Inhibition of NF-kappaB activity in TNF-alpha stimulated human HEK-293/NF-kB-luc cells incubated for 30 mins prior to TNF-alpha challenge for 4 hrs by luciferase reporter gene assay; method in brief: as §1
[4] = Toxicity against brine shrimp; type: organism-based; conditions: artemia, in vivo; read-out: LD50 (the source's name)
[5] = species on record: Homo sapiens; experiment: as §2; method in brief: as §1
[6] = Acute toxicity in po dosed mouse; type: organism-based; conditions: in vivo
[7] = Homo sapiens, HEK293, read-out: IC50

Row | SMILES | Activity [1] | inhibition [2] | IC50 [3, 7] [µM] | LC50 [4] [µg/mL] | inhibition [5] | IC50 [3] | LD50 [6] [mg/kg]
1 | O=c1ccc2nccc3c4ccc(O)cc4n1c23 | Non-toxic | > 50% | 3.8 |  |  |  | 
2 | CC1=CC(=O)[C@@H](O)[C@]2(C)[C@H]3[C@@]4(O)OC[C@@]35[C@@H](C[C@@H]12)OC(=O)[C@H](O)[C@@]5(O)[C@@H](C)[C@H]4O | Non-toxic | > 50% | 0.7 | 10.3 (≈ 25.1 µM) |  |  | 
3 | COc1cc(C(=O)O)cc(OC)c1O |  |  |  |  | inactive |  | 
4 | C[C@@H]1CC[C@]2(C(=O)O[C@@H]3O[C@H](CO)[C@@H](O)[C@H](O)[C@H]3O)CC[C@]3(C)C(=CC[C@@H]4[C@@]5(C)CC[C@H](O)[C@@](C)(CO)[C@@H]5CC[C@]43C)[C@@H]2[C@]1(C)O [PEDUNCULOSIDE] | Non-toxic |  |  |  | inactive |  | 
5 | CC1=CC(=O)[C@@H](O)[C@]2(C)[C@H]3[C@@H](O)[C@@H]4OC(=O)[C@@H]([C@H]4C)[C@]3(C)[C@H](O)C[C@@H]12 | Non-toxic | > 50% | 1.5 |  |  |  | 
6 | COc1ccc2c3ccnc4ccc(=O)n(c2c1)c43 | Non-toxic | > 50% | 7.4 |  |  |  | 
7 | C[C@H]1[C@H]2OC(=O)[C@@H]1[C@]1(C)C(=O)C=C3[C@H](C)CC(=O)[C@@H](O)[C@]3(C)[C@H]1[C@H]2O | Non-toxic | > 50% | 18.4 |  |  |  | 
8 | CC1=CC(=O)[C@@H](O)[C@@]2(C)[C@H]1[C@@H](O)[C@H]1OC(=O)C3[C@@H](C)[C@H](O)[C@H](O)[C@H]2[C@]31C (stereo partly drawn) [LONGILACTONE] | Non-toxic | > 50% | 4.7 | 145 (≈ 395 µM) |  |  | 
9 | CC1=CC(=O)[C@@H](O)[C@]2(C)[C@H]3C(=O)[C@H](O)[C@H](C)[C@@H]4CC(=O)O[C@H](C[C@@H]12)[C@]34C | Non-toxic | > 50% | 1.9 |  |  |  | 
10 | CC1=C[C@H](O)[C@@H](O)[C@@]2(C)[C@H]1CC(=O)[C@@]1(C)[C@H]3C(=O)O[C@H]([C@@H]3C)[C@H](O)[C@@H]12 [EURYCOLACTONE E] | Non-toxic | > 50% | 3.8 |  |  |  | 
11 | CC1=CC(=O)[C@@]2(C)C1=CC(=O)[C@]1(C)[C@@H]2[C@@H](O)[C@@H]2OC(=O)[C@H]1[C@H]2C [LAURYCOLACTONE B] | Non-toxic |  |  |  |  | Not Active | 
12 | COc1cc2c3ccnc4ccc(=O)n(c2cc1OC)c43.Cl | Non-toxic | > 50% | 19.5 |  |  |  | 
13 | COC(=O)c1nccc2c1[nH]c1ccccc12 | Non-toxic | > 50% | 29.3 |  |  |  | 
14 | CC1=CC(=O)[C@]2(C)[C@H]3[C@@H](O)[C@@H]4OC(=O)[C@@H]([C@H]4C)[C@]3(C)C(=O)C[C@@H]12 [LAURYCOLACTONE A] | Non-toxic |  |  |  |  | Not Active | 
15 | COc1cc(C(=O)O)ccc1O |  |  |  |  | inactive |  | 
16 | CC1=CC(=O)[C@@H](O)[C@@]2(C)C1=CC(=O)[C@]1(C)[C@@H]2[C@@H](O)[C@@H]2OC(=O)[C@H]1[C@H]2C | Non-toxic | > 50% | 6.2 |  |  |  | 
17 | O=C(O)c1ccc(O)c(-c2cc(C(=O)O)ccc2O)c1 |  |  |  |  | inactive |  | 
18 | COc1c(O)c2nccc3c4ccccc4n(c1=O)c23 [PICRASIDINE Q] | Non-toxic | inactive |  |  |  |  | 
19 | COc1cc(C)c2c(=O)cc(C[C@H](C)O)oc2c1[C@@H]1O[C@H](CO)[C@@H](O)[C@H](O)[C@H]1OC(=O)/C=C/c1ccc(O)cc1 |  |  |  |  | inactive |  | 
20 | COc1ccc(-c2oc3c(OC)c(OC)c(OC)c(OC)c3c(=O)c2OC)cc1OC [3,5,6,7,8,3',4'-HEPTAMETHOXYFLAVONE] | Non-toxic | > 50% | 23.3 |  |  |  | 
21 | CC1=CC(=O)[C@@H](O)[C@]2(C)[C@H]3[C@@H](O)[C@H](O)[C@H](C)[C@]4(O)[C@@H](O)C(=O)O[C@H](C[C@@H]12)[C@]34C | Non-toxic | > 50% | 1 | 324 (≈ 816 µM) |  |  | 
22 | CC1=CC(=O)[C@@H](O)[C@@]2(C)[C@H]1CC(=O)[C@@]1(C)[C@H]3C(=O)O[C@H]([C@@H]3C)[C@H](O)[C@@H]12 [EURYCOMALACTONE] | Non-toxic | > 50% | 0.5 |  |  |  | 
23 | COc1cc2ccc(=O)oc2cc1O [SCOPOLETIN] | Non-toxic |  |  |  | inactive |  | 
24 | COc1cc(C=O)ccc1O |  |  |  |  | inactive |  | 
25 | C=C1C(=O)O[C@@H]2C3O[C@]3(C)CC/C=C(\C)CC[C@@H]12 (stereo partly drawn) | Non-toxic |  | 1.5 |  |  |  | 
26 | C=C1[C@@H](O)[C@@]2(O)OC[C@]34[C@H]2[C@@]2(C)[C@H](O)C(=O)C=C(C)[C@@H]2C[C@H]3OC(=O)[C@H](O)[C@@]14O [EURYCOMANONE] | Non-toxic | > 50% | 2.4 | 3.5 (≈ 8.57 µM) |  |  | 50
27 | CC(=O)O[C@@H](CC[C@@H](OC(C)=O)[C@]1(C)CC[C@H]([C@@](C)(O)CCC=C(C)C)O1)[C@@]1(C)CC[C@H]([C@@](C)(O)CCC=C(C)C)O1 | Non-toxic |  |  |  | inactive |  | 
28 | O=c1ccc2nccc3c4ccc(O[C@@H]5O[C@H](CO)[C@@H](O)[C@H](O)[C@H]5O)cc4n1c23 | Non-toxic | inactive |  |  |  |  | 
29 | COc1cc2ccc(=O)oc2c(O)c1OC | Non-toxic |  |  |  | inactive |  | 
